Mdm2-MdmX inh – disrupts the human Mdm2-MdmX interaction; SaOS-2 split-luciferase Mdm2/MdmX complementation, luminescence; inhibition, % at 8 µM; actives 3% (n = 330,000);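 active means inhibition of at least 50% at 8 µM in the primary screen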
Target sequence (O15151 whole entry, looked up): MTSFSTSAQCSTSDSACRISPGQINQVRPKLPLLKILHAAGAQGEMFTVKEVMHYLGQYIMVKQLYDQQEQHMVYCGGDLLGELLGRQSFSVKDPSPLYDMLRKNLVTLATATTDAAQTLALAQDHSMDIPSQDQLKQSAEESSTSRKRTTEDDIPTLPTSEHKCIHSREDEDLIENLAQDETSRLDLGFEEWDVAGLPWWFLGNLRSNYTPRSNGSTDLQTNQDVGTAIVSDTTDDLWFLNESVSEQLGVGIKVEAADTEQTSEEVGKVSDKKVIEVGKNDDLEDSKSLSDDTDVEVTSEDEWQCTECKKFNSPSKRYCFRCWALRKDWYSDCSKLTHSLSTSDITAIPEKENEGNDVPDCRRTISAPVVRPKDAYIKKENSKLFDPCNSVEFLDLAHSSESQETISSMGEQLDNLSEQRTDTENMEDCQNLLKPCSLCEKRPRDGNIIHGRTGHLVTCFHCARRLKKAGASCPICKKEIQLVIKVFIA
Target sequence (Q00987 whole entry, looked up): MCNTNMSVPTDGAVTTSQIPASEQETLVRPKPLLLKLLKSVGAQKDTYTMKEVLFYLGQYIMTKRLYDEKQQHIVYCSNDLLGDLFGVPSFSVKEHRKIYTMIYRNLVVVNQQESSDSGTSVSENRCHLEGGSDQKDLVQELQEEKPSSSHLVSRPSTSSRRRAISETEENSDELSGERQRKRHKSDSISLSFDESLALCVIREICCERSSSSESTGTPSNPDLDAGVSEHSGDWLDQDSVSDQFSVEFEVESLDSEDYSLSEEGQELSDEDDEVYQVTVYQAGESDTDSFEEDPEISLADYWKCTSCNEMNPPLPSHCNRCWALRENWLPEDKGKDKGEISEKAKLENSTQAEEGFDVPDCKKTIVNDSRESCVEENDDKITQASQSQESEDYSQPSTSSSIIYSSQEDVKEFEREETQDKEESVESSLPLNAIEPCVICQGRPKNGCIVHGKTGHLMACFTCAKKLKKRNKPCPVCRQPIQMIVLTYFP
Beta apoptosis – blocks beta cell apoptosis; INS-1E cytokine-induced death, ATP luminescence, 48 h; percent of positive-control rescue, neutral wells zero; protection from apoptosis, % (test concentration not listed); actives 0.8% (n = 300,000); AID 435005;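 active means Every replicate reaches about 75%, or at least half do and their mean reaches it too, limit read from the data; inconclusive means At least half of replicates reach the limit but their mean does not; inactive means Under half of replicates reach the limit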;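 further: higher means more ATP so stronger rescue from cytokine killing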
NLRP3 yeast inh – inhibitors of NALP3 inflammasome in yeast; Yeast reconstituted NLRP3/ASC/caspase-1, beta-gal luminescence, 24 h; inhibition, % at 10 µM; actives 0.39% (n = 330,000); AID 2825;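 active means inhibition of 50% or more; inactive means inhibition below 50%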
Calb FLC – C. albicans growth modulation with fluconazole | C. albicans CaCi-2 (fluconazole-resistant clinical isolate) + fluconazole, Alamar Blue growth, 48 h | growth inhibition, % (concentration not given with the values) | actives 0.57% (n = 300,000) | AID 1979;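 active means growth inhibition above about 58% in most replicates, limit read from the data, passing the limit was not always enough; inconclusive means exactly half the replicates above a set limit; inactive means most replicates below a set limit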;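 further: all wells also contain fluconazole at 8 µg/ml as a sub-toxic cotreatment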
T cruzi repl – T. cruzi replication inhibition; T. cruzi beta-gal in NIH3T3, luminescence, 90 h; inhibition, % (test concentration not listed); actives 1.4% (n = 300,000); AID 1885;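 active means mean inhibition across valid replicates above about 55%, limit read from the data; inconclusive means mean below that limit but half or more replicates reach it; inactive means mean below it, under half of replicates reach it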;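 further: signal also drops with host cell toxicity which is not excluded here; higher percent means less beta-gal luminescence so fewer parasites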
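System: NIH/3T3 fibroblasts plus reporter T. cruzi. Medium: DMEM plus 2% FBS. Probe or stimulus: 5000 reporter trypomastigotes per well. Compound: single 50 nL compound addition per well in DMSO. Incubation: co-culture of at least 90 h after 3 h attachment. Detection: GalScreen β-gal luminescence, detergent lysis, 60 min. Evaluation: parasite load inhibition, %.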
CSC inhib – cancer stem cell inhibition. cancer stem cell-like cells viability, luminescence. inhibition, % at 7.5 µM. actives 1.1% (n = 300,000). AID 2717; in the data active means inhibition above about 75%; inconclusive means no clear call, values can overlap the other calls; tested in HMLE shEcad cells
Mdm2-MdmX conf – confirmation of human Mdm2/MdmX interaction inhibitors | AID 489028 | actives 55% (n = 10,000) | Mdm2-MdmX binding, luminescent assay | shares compounds with Mdm2-MdmX inh | inhibition, % at 8 µM; in the data active means inhibition above about 40%
FLuc counter – inhibits full-length luciferase, flagging false Mdm2/MdmX hits | AID 504607 | inhibition, % at 8 µM | actives 77% (n = 6,200) | SaOS-2 full-length luciferase counterscreen, luminescence | shares compounds with Mdm2-MdmX inh;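 active means mean inhibition at 8 µM reaching about 37%, which flags the compound as non-specific, limit read from the data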;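 further: p53-null SaOS-2 cells with luciferase driven by a doxycycline-inducible promoter; compound on cells about two nights before reading with doxycycline added after day one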
Of the large screens only hits and unclear results are named; the others gave an inactive call (follow-up assays come after a bar, where shown). Hits are enriched below; roughly 5.3% of the tested compounds scored in any of these assays.

CCCCOC(=O)C(C)Nc1n[nH]c(=O)[nH]c1=O (centres undefined)	none
O=C(NCCC1=CCCCC1)c1coc(=O)c(Br)c1	Mdm2-MdmX inh 84, CSC inhib inconclusive | Mdm2-MdmX conf inactive | FLuc counter inactive
Cc1ccc(C(=O)N/N=C/c2cc(Br)ccc2O)cn1	Mdm2-MdmX inh 51 | Mdm2-MdmX conf inactive
CC1CC(=O)Nc2ccccc2N1C(=O)Nc1ccccc1 (centres undefined)	none
O=C(O)c1ccccc1Sc1ncnc2sc3c(c12)CCC3	Calb FLC inconclusive
Cc1cc(C)c2c(CCl)cc(=O)oc2c1	Mdm2-MdmX inh 70.5 | Mdm2-MdmX conf 61.0 | FLuc counter 99.6
CC(C)(C)OC(=O)NCCCC[C@@H](C(=O)NCCCCCCCCCCC(=O)N1CCN(C(=O)OC(C)(C)C)CC1)n1cc(CCO)nn1	none
CCOC(=O)c1c(NC(=S)N2CCOCC2)sc2c1CCN(C(=O)OCC)C2	Mdm2-MdmX inh 51.3 | Mdm2-MdmX conf inactive
Cc1ccc(S(=O)(=O)NCc2ccc(C(=O)NC3CCCCC3)cc2)cc1	none
C#CCOCCOCCOCCNc1nc(N2CCN(C(=O)[C@H](CCCCN)n3cc(CN)nn3)CC2)nc(N2CCN(C(=O)[C@H](CCCN=C(N)N)n3cc(C(N)[C@H](C)CC)nn3)CC2)n1 (some centres undefined)	none (no result: Calb FLC, T cruzi repl)
Cc1nc2c(-c3ccc(Cl)cc3)c(C)[nH]n2c(=O)c1Cc1ccccc1	Mdm2-MdmX inh 53, Beta apoptosis 98, T cruzi repl 63 | Mdm2-MdmX conf 61 | FLuc counter 55
CCN1CCN(CCOc2ccc(Br)cc2C)CC1	none
O=S(=O)(CCSc1nc2ccccc2s1)c1nc2ccccc2s1	Mdm2-MdmX inh 99.2 | Mdm2-MdmX conf 83.2 | FLuc counter 54.7
COc1ccc(C(=O)O/N=C(\N)c2ccccn2)c(OC)c1	Mdm2-MdmX inh 69.4 | Mdm2-MdmX conf inactive
Nc1nc(N)nc(-c2cc(O)ccc2O)n1	Mdm2-MdmX inh 87.5 (no result: Calb FLC, T cruzi repl) | Mdm2-MdmX conf 94.8 | FLuc counter 54.8
Cc1ccc(S(=O)(=O)CCc2nnc(NC(=O)CCl)s2)cc1C	Mdm2-MdmX inh 74.8 | Mdm2-MdmX conf inactive
N#C/C(=C\c1ccc(Cl)c([N+](=O)[O-])c1)c1ccccn1	Mdm2-MdmX inh 87 | Mdm2-MdmX conf inactive
Cc1nn(-c2ccccc2)c(Cl)c1/C=N/NC(=O)c1ccnn1C	none
CC1CCCC/C1=N/Nc1ccc([N+](=O)[O-])cc1[N+](=O)[O-] (centres undefined)	none (no result: CSC inhib)
O=C(O)c1ccc(/C=N/NC(=O)c2cc(-c3cccs3)nc3ccccc23)cc1	none
COc1ccc2ccccc2c1CNC(C)c1ccccc1 (centres undefined)	none
O=C(NCC(c1cccnc1)N1CCOCC1)c1cccc(Cl)c1 (centres undefined)	none
CC(C)Nc1nc(Cl)nc(N(C#N)CN2C(=O)c3ccccc3C2=O)n1	none
O=C(N/N=C/c1cccnc1)c1cc(-c2ccc(Br)cc2)nc2ccccc12	Mdm2-MdmX inh 52 (no result: T cruzi repl) | Mdm2-MdmX conf 56 | FLuc counter 58
O=C(CCSc1ccccc1)N1CCN(c2ccccc2)CC1	none
O=C(N=C1SC2CS(=O)(=O)CC2N1c1ccccc1Cl)C1CCCO1 (centres undefined)	none
Cc1cc(/C=N/n2cnnc2)c(C)n1-c1ccc(Cl)cc1	none
CS(=O)(=O)c1nc(S(=O)(=O)c2ccc(Cl)cc2)c(N2CCOCC2)s1	Mdm2-MdmX inh 57 | Mdm2-MdmX conf inactive
COc1ccc(C(=O)C(/C=N/O)=N/Nc2ccc(F)cc2)cc1	none
CO/N=C/C(=N\Nc1ccc(OC)cc1)C(=O)c1ccc(OC)cc1	Mdm2-MdmX inh 55 | Mdm2-MdmX conf 52 | FLuc counter 100
COc1ccc(-c2csc(N(CC3CCCO3)C(=O)c3cccs3)n2)cc1 (centres undefined)	Calb FLC inconclusive
Nc1nc(N)nc(-c2cc([N+](=O)[O-])ccc2O)n1	Mdm2-MdmX inh 77.3 (no result: Calb FLC, T cruzi repl) | Mdm2-MdmX conf 63.2 | FLuc counter 82.1
O=C(c1cn(-c2ccccc2)nc1-c1cccs1)N1CCN(c2ccccc2)CC1	Mdm2-MdmX inh 59 | Mdm2-MdmX conf 48 | FLuc counter 64
COc1ccc(/C=N/NC(=O)c2cccnc2)cc1COc1ccc([N+](=O)[O-])cc1	Mdm2-MdmX inh 51 | Mdm2-MdmX conf inactive | FLuc counter 81
COc1ccc(NC(=O)C(=O)NCC2CCCN2S(=O)(=O)c2cc(C)ccc2C)cc1 (centres undefined)	Mdm2-MdmX inh 59.9 | Mdm2-MdmX conf 74.2 | FLuc counter 47.6
O=C(CCNc1cccc(F)c1)c1cc2ccccc2o1	none
Cc1ccc(C(=O)/C=C/c2ccccc2[N+](=O)[O-])cc1	none
Cc1ccc(-c2oc3ccccc3c(=O)c2O)cc1	Mdm2-MdmX inh 84 | Mdm2-MdmX conf 51 | FLuc counter inactive
Cc1ccc(SCCC(=O)N/N=C/c2ccccc2O)cc1	Mdm2-MdmX inh 52.0, Calb FLC 92.2 | Mdm2-MdmX conf 43.8 | FLuc counter 46.8
COc1ccc2c(c1)[nH]c1c(N3CCSCC3)ncnc12	none
CN(C)c1ccc(/C=C/C(=O)c2ccc3c(c2)OCO3)cc1	none (no result: Calb FLC, T cruzi repl)
CC(C)n1c(SCC(=O)NC2CC2)nnc1-c1ccco1	none
COc1cccc(CC(=O)n2nc(N)c3cc4ccc(OC)cc4nc32)c1	Mdm2-MdmX inh 64.1 | Mdm2-MdmX conf inactive
O=C(NCCc1ccccc1)C1CCC(Cn2c(=O)c3ccccc3n(Cc3cccc(F)c3)c2=O)CC1 (centres undefined)	none
Cc1ccc(S(=O)(=O)c2nc(S(C)(=O)=O)sc2N2CCCCCC2)cc1	none
N=c1c2c(n(Cc3ccc(Cl)c(Cl)c3)c3c1CCC3)CCCC2	Mdm2-MdmX inh 74, Beta apoptosis 102, T cruzi repl 70 (no result: CSC inhib) | Mdm2-MdmX conf 52 | FLuc counter 45
CCc1ccccc1NC(=S)/N=C(\N)Nc1nc(C)c2cc(C)ccc2n1	Mdm2-MdmX inh 67 | Mdm2-MdmX conf 52 | FLuc counter 70
COc1ccc(-c2nnn(CC(=O)N(Cc3ccc(F)cc3)C(C(=O)NC3CCCC3)c3ccc(F)cc3)n2)cc1 (centres undefined)	Mdm2-MdmX inh 75.5 | Mdm2-MdmX conf inactive
COc1ccc2nc(N/C(N)=N/C(=S)Nc3c(C)cccc3C)nc(C)c2c1	Mdm2-MdmX inh 57, Calb FLC inconclusive | Mdm2-MdmX conf 41 | FLuc counter 68
CCCCNc1nc(N)nc(-c2cc(Cl)ccc2O)n1	none (no result: CSC inhib)
COc1ccc(O)c(/C=N/NC(=O)c2ccc(N3CCCC3=O)cc2)c1	Calb FLC inconclusive

From PubChem
